In ChEMBL document CHEMBL4513216, “Probing the Open Global Health Chemical Diversity Library for Multistage-Active Starting Points for Next-Generation Antimalarials” (ACS Infect Dis, 2020):

Assay: Toxicity liver stage against HepG2, at 10uM
Assay type: cell-based
Parameters: test concentration 10 uM, cell line HepG2-A16-CD81EGFP
Conditions: human, HepG2-A16-CD81EGFP cells; read-out: INHIBITION
Summary of the method: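 Uninfected HepG2-A16-CD81EGFP cells, 3 × 10^3 per well, 1536-well, plated on prespotted compound at 10 μM final, parasite-free screening media added to match infected plates; puromycin 10 μM positive, DMSO 0.5% negative; run in parallel with 48 h PbLuc assay at 37 °C, 5% CO2; viability by CellTiter-Glo luminescence, normalized to controls.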

Compound	cytotoxicity at 10 µM
COc1c(C)cnc(CN(C)C(=O)c2cccnc2N(C)C)c1C	-12.3%
O=C(CCn1cnc2cc(F)c(F)cc21)N1CCN2CCCCC2C1 (configuration not stated)	-12.3%
CCC(CC)C(=O)c1c[nH]c(C(=O)N2CCN(c3ccccc3)CC2)c1	14.7%
CC(C)Cn1cncc1CNC(=O)c1cccc(CC2CCNCC2)c1	-4.47%
CCC1CN(CCCNS(C)(=O)=O)c2ccccc2O1 (configuration not stated)	-7.03%
Cc1n[nH]c(C)c1C1COCCN1C(=O)c1ccc2c(c1)CCO2 (configuration not stated)	-4.01%
NCC1CCC(C(NC(=O)c2ccccc2)c2ccccn2)CC1 (configuration not stated)	0%
CNC(=O)CC1CC2(CCN(Cc3nccs3)CC2)c2ccccc21 (configuration not stated)	-15%
CC1CCCN(C(=O)c2cccc(CS(C)(=O)=O)c2)C1 (configuration not stated)	-1.42%
CNc1oc(-c2ccc(S(=O)(=O)N(C)C)o2)nc1C#N	-5.96%
Cc1csc(CNC(=O)NCCc2ccc3c(c2)OCCO3)n1	4.74%
O=C(NCc1ccnc(OCC2CC2)c1)C1COc2ccccc2O1 (configuration not stated)	-3.88%
CC(=O)N1[C@H](Cn2cncn2)C[C@@H]2CN(C(=O)NC3CC3)CC[C@@H]21	-5.16%
c1csc(CN2CCC3(CC2)CCN(CC2CCOCC2)C3)n1	3.83%
Cc1cccc(CN(Cn2nc(C)c3c(C)onc3c2=O)C2CC2)c1	1.33%
CC(=O)c1c(C)nn(CC(=O)N2Cc3cnc(CC(C)C)nc3C2)c1C	3.75%
COc1cc(NCc2c(C)noc2C)c(C(=O)N(C)C)cc1OC	6.85%
COc1cccc(CNCc2c(C(C)C)nn(C)c2N(C)C)c1OC	1.87%
CCc1nc2n(n1)CC(Nc1cc(C)nc3ncnn13)CC2 (configuration not stated)	-9.91%
O=C(c1ccccn1)N1C[C@H]2CC[C@@H](C1)N(C(=O)CCc1cccs1)C2	-9%
CC1CC(=O)c2cnc3nc(N4CCOCC4)[nH]c(=O)c3c2C1 (configuration not stated)	5.31%
CS(=O)(=O)CCCSCc1ccc(Br)c(F)c1	4.64%
Cc1cccnc1CN(C)c1ncnc2[nH]ccc12	4.77%

Compound	cytotoxicity at 10 µM
CO[C@H]1CNC[C@@H]1NC(=O)c1cc(C)nc2ccc(C)cc12	1.25%
COC[C@@H]1CCC[C@@]12CN(Cc1ccco1)CCO2	2.03%
CN(C)C(=O)COC[C@]12COC[C@H]1CN(CC1CCC1)C2	-6.07%
CCc1noc(CN2CCN(C(=O)C3CC3)CC2)n1	-1.88%
Cn1ccnc1CN1CCC2(CC1)COC2	6.81%
O=C1CCC2(CCCN(C(=O)c3cnccn3)CC2)N1 (configuration not stated)	-2.66%
COCCC(Cc1cccc(Br)c1)C(=O)N(C)C (configuration not stated)	13%
CCN(CC)C(=O)c1ccc(NC(=O)CNc2ccc(Br)cc2F)cc1	4.52%
COc1cc(C2Nc3cc(Cl)ccc3C3=NCCN32)ccc1O (configuration not stated)	-29.3%
NC(=O)CN1CCN(CC2CC2)c2ccccc21	3.92%
Cc1ccc(C(=O)N2CCSCC2)cc1NC(=O)Cn1cncn1	-11.1%
CC(C)c1nnc(NC(=O)N(C)Cc2ccncc2)s1	5.28%
Cc1nc(CN(Cc2cccs2)C2CCS(=O)(=O)C2)oc1C (configuration not stated)	-6.46%
COc1cc(CN)c(OC)c2c1OCO2	-1.29%
Cc1ccc(CN2CCC3(CCN(Cc4ccncc4)CC3)CC2)cc1	8.4%
COc1ccc2c(c1)C(=O)N(C)C1(CCN(CC3CC3)CC1)N2	6.4%
COc1cc(C(C)=O)ccc1SCC(=O)Nc1ccc(C)cn1	4.43%
CC(=O)N1CC(c2ccnc(Nc3nccs3)n2)C1	3.23%
CCC(CC)CN1CCC2(CCC(=O)N2OCc2ccccc2F)CC1	6.69%
Cc1nc(CC(=O)N2CCCCC2Cn2cccn2)cs1 (configuration not stated)	-1.55%
COc1ccc(-c2cnc(CN3CCCC3CO)o2)cc1 (configuration not stated)	9.38%
Cc1cccc(CNC(CN2CCN(C)CC2)c2ccccc2)c1 (configuration not stated)	-3.61%
CNC(=O)c1ccc2c(c1)C1(CCN(CC(C)C)CC1)C(=O)N2	-2.56%

Compound	cytotoxicity at 10 µM
O=S(=O)(c1ccccc1)N1CCCC1c1cc[nH]n1 (configuration not stated)	-6.58%
CCN(CC)C1COc2ccc(Br)cc2C1=O (configuration not stated)	-7.16%
O=C(CN1CCCC1c1nc(-c2ccccc2)no1)N1CCOCC1 (configuration not stated)	4.17%
Cc1ccsc1CN1CCc2c(nc(N3CCCCC3C)[nH]c2=O)C1 (configuration not stated)	-3.42%
FC(F)(F)Oc1ccc(-c2noc([C@@H]3Cc4nc[nH]c4CN3)n2)cc1	-7.47%
O=S(=O)(C1CC1)N1CC[C@]2(C[C@@H](Oc3ccccn3)CO2)C1	-10.4%
CNC(=O)[C@H]1C[C@@H]2CN(C(=O)c3ccncc3F)C[C@@H]2N1C	-111%
Cc1ncsc1C(=O)NC1CCN(CCC(N)=O)CC1	-10.2%
CNc1ncc(C(=O)N2CCOC(C(=O)Nc3ccccc3)C2)cn1 (configuration not stated)	-4.35%
COc1ccc2c(c1)OCC(Cc1cnccc1N)C2 (configuration not stated)	4.28%
CCCOC1CCCN(c2ncnc3c2CCN(C(=O)C2CC2)C3)C1 (configuration not stated)	4.84%
NC(=O)c1ccnc(N2CCCC(CO)(Cc3ccccc3)C2)c1 (configuration not stated)	11.6%
O=C(CCc1cccs1)N1CCCCC1Cn1cccn1 (configuration not stated)	1.54%
Cc1cccnc1CNCC1(O)CCCN(CC(C)(C)C)C1=O (configuration not stated)	-11.8%
Cn1ccnc1COc1ccc(COC(=O)C2CCCO2)cc1 (configuration not stated)	-1.39%
CCOC(=O)c1sc2ccsc2c1CNC(=O)COC	1.51%
COc1ccc(COCC(O)CNC(=O)c2cc(C)no2)cc1 (configuration not stated)	0.742%
CCc1nc(CN(C)C2CCN(CCn3cccn3)C2)no1 (configuration not stated)	-2.21%
O=C(Cc1ccc(F)c(Br)c1)N1CCN(CCO)CC1	-11.5%
CCCn1ncc2c(C(=O)Nc3n[nH]c(SC)n3)cc(C3CC3)nc21	1.52%
Cc1nc(CCC(=O)N2Cc3cnc(-c4ccccc4)nc3C2)n[nH]1	-0.227%
CN(C)c1cccc(C(=O)N2C[C@@H]3CC[C@H]2CN(C(=O)C2CCC2)C3)c1	-0.69%
Cc1nnc(CCNC(=O)C(c2ccc(F)cc2)N(C)C)[nH]1 (configuration not stated)	-5.96%

Compound	cytotoxicity at 10 µM
Cn1cc(Cl)cc1C(=O)N1CCCN(Cc2nccn2C)CC1	-6.04%
CC(C)N(C)C(=O)C1CCC2(CCNCC2)O1 (configuration not stated)	-129%
c1csc(CN2CC(c3nc(-c4cnccn4)no3)C2)c1	-8.28%
Cc1nn(C)c(C)c1C1CCCN1Cc1cccc(C(=O)N(C)C)c1 (configuration not stated)	-11.9%
CCS(=O)(=O)Nc1cnn(Cc2cccc(C)c2)c1	0.724%
Cc1cccc(CN2CCC(n3cc(CCO)nn3)CC2)c1C	0.636%
c1cncc(COCC2CC[C@H]3[C@H](CCN3CC3CCOCC3)O2)c1 (some centres not stated)	-71.4%
O=C1CCc2cc(S(=O)(=O)NCc3cc4n(n3)CCNC4)ccc2N1	3.28%
CCc1noc(C(C)N(C)Cc2ccc(OC)c(OC)c2)n1 (configuration not stated)	-7.13%
O=C(c1ncoc1C1CCCO1)N1CCCC2(CCCCC2)C1 (configuration not stated)	-5.14%
Cc1cnn(CC2CCCCN2Cc2nc(C)c3ccccc3n2)c1 (configuration not stated)	-8.54%
O=C(N[C@@H]1CC[C@@H](N2CCOCC2)[C@@H]1O)c1cnn2cccnc12	-27.1%
Cc1noc(C)c1CN1CCc2ncnc(-c3ccncc3)c2CC1	-87%
O=C([C@@H]1C[C@@H]2CCN(C3CCOCC3)C[C@@H]2O1)N1CCOCC1	7.34%
NS(=O)(=O)CCNC(=O)c1cc2ccccc2nc1N1CCCC1	-10.7%
Cc1ncc(CNC(=O)Cc2ccc(Cl)cc2)c(C2CCCN2C)n1 (configuration not stated)	-0.696%
O=C(Nc1ccc(-c2csnn2)cc1)NC(CCO)C1CC1 (configuration not stated)	15.6%
CCOc1ccc(CNC(=O)N2CCCC(CO)C2)cc1F (configuration not stated)	8.21%
CC1CCN(C(=O)c2cnn3c(-c4ccco4)ccnc23)CC1	8.77%
O=C(CN1CCCC1c1nc2cc(F)ccc2[nH]1)NCc1ccccn1 (configuration not stated)	-0.748%
Cc1ncnc2c1CCN(CC1CCOC1)CC2 (configuration not stated)	-67.2%
O=C(NCCO)C1(Cc2ccccc2-c2cccnc2)CCOCC1	-31.8%
COc1nsc2nc(C3CCCN3C(C)=O)ccc12 (configuration not stated)	6.78%

Compound	cytotoxicity at 10 µM
Cc1cc(C2CCCN2C(=O)CN2C(=O)OC(C)(C)C2=O)on1 (configuration not stated)	-14.1%
O=C(N[C@@H]1CN(Cc2ccc(F)cc2)C[C@H]1O)c1cscn1	-11.7%
CC(C)c1nnc(CN2C(=O)OC[C@@H]2C(C)C)o1	14.3%
c1cc(C2CCN(c3cnccn3)CC2)ncn1	2.64%
CC(C)c1nc(C2CCCN(C(=O)c3cccc4c3OCO4)C2)no1 (configuration not stated)	-12%
COc1cc2cc(C(=O)O)n(C)c2cc1OC	1.03%
Cn1nccc1-c1cccc(CC2CCN(S(C)(=O)=O)C2)n1 (configuration not stated)	4.54%
CC(=O)N1CCCN(C(=O)NCCOc2ccc3c(c2)CCC3)CC1	-1.84%
CNC(=O)C1(CCCc2ccccn2)CN(Cc2nccn2C)C1	-1.23%
CN1CCCN(c2ccc(F)cc2CNC(=O)c2cccnc2)CC1	-2.52%
O=C(CCC1CCCO1)NCc1ccnc(-n2cccn2)c1 (configuration not stated)	-14.6%
CCN(Cc1nc(COC)no1)C(=O)CCn1c(C)cc2ccccc21	-0.0679%
CCNC(=O)NC1CN(CC(=O)NCc2ccccc2C)C[C@@H]1OC (some centres not stated)	-1.6%
Cc1cc2c(cc1C)C(NCc1nnc3n1CCCCC3)CCCO2 (configuration not stated)	0.873%
O=C1COC2(CCN(C(=O)c3ccoc3)CC2)CN1Cc1ccccn1	-1.11%
COc1cccc(-c2cnc3n2CCC32CCN(C(C)=O)CC2)c1	-2.05%
CCc1nnc(CN2CC(n3cccn3)C2)o1	-146%
CCc1nc(C2CCCN2CCS(=O)(=O)c2ccccc2)no1 (configuration not stated)	-8.1%
CC(NCc1cc2cc(F)ccc2o1)c1nnc2n1CCCC2 (configuration not stated)	-7.93%
CC(=O)N1C[C@H]2C3(CCN(S(C)(=O)=O)CC3)CC[C@@]2(C(=O)N(C)C)C1	-1.16%
